# Measured values gathered from unrelated publications.
# Lines come from different studies, so protocols differ.
# Cell line: OVCAR-3
# Effect on: cell growth or viability
SMILES,technique,concentration,time,measurement,value
C[C@]12CC[C@@H]3c4ccc(O)cc4CC[C@H]3[C@@H]1CC[C@@H]2O,ATP luminescence,,72 h,EC50,27600 nM
COc1ccc(-c2ccc(-c3ccc(C(=N)N)nc3)s2)cc1,SRB,,,GI50,1820 nM
O=C1CCC2(Oc3cccc4cccc(c34)O2)c2c(O)ccc(O)c21,resazurin,,72 h,IC50,> 25000 nM
CSc1ccc(/C=C2\C=C(CC(=O)NS(=O)(=O)C(F)(F)F)c3cc(F)ccc32)cc1,WST-1,,48 h,EC50,~160000 nM
COc1ccc(C(=O)/C=C/c2cccc(Cl)c2Cl)cc1S(N)(=O)=O,SRB,10 µM,,inhibition,156%
COc1cccc(Oc2ccccc2NC(=O)CNC(=O)c2cccc3ccccc23)c1,SRB,,48 h,GI50,100 nM
COc1ccc(C(=O)/C=C/c2ccccc2Cl)cc1S(N)(=O)=O,SRB,10 µM,,inhibition,9%
CC/C(=C(\c1ccccc1)c1ccc(OCCN(C)C)cc1)c1ccccc1,ATP luminescence,,72 h,EC90,42900 nM
COc1cc(OC)c(/C=C/S(=O)(=O)Nc2ccc(OC)c(N)c2)c(OC)c1,trypan blue,,96 h,IC50,4 nM
C[C@H]1O[C@@H](n2cc(F)c(=O)[nH]c2=O)[C@H](O)[C@@H]1O,CCK-8,,48 h,IC50,> 50000 nM
COc1ccc(-c2ccc(-c3ccc(C(=N)N)nc3)s2)cc1Cl,SRB,,,GI50,1830 nM
Cc1cc(C)n(C(=S)[S][Au][PH](CCCCCC[PH]([Au][S]C(=S)n2nc(C)cc2C)(c2ccccc2)c2ccccc2)(c2ccccc2)c2ccccc2)n1,,,,GI50,648 nM
CC(C)C(=O)Nc1ccc([N+](=O)[O-])c(C(F)(F)F)c1,CCK-8,,48 h,IC50,34100 nM
COc1ccc(C(=O)/C=C/c2cccnc2)cc1S(N)(=O)=O,SRB,,48 h,GI50,10200 nM
CC(C)c1cc(-c2n[nH]c(=O)n2-c2ccc3c(ccn3C)c2)c(O)cc1O,imaging,,24 h,IC50,279 nM
Cc1ccc(C)c(COc2cc(NC(=O)c3ccc4c(c3)OCO4)ccc2N(C)S(C)(=O)=O)c1,SRB,,48 h,GI50,39.6 nM
